Experimental data from ChEMBL document CHEMBL3580633, “Benzoxaborole antimalarial agents. Part 4. Discovery of potent 6-(2-(alkoxycarbonyl)pyrazinyl-5-oxy)-1,3-dihydro-1-hydroxy-2,1-benzoxaboroles” (J Med Chem, 2015).

How the values were obtained:
Plasmodium falciparum [1] = test: Antimalarial activity against chloroquine-resistant Plasmodium falciparum W2 cultured in human erythrocytes assessed as inhibition of parasite growth at 5 uM incubated for 48 hrs by YOYO-1 staining based flow cytometry; format: functional; conditions: W2, 48 h
Procedure, shortened: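 W2 P. falciparum grown in human erythrocytes in RPMI-1640 with 10% human serum or 0.5% Albumax, under 3% O2/5% CO2/92% N2. Sorbitol-synchronised rings at 2% hematocrit, 1% parasitemia, exposed to one concentration for 48 h. Cells fixed in 2% formaldehyde, stained with YOYO-1, and parasites per erythrocyte counted by flow cytometry. Value given as percent inhibition versus untreated control.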

Plasmodium falciparum [2] = test: Antimalarial activity against chloroquine-resistant Plasmodium falciparum W2 cultured in human erythrocytes assessed as inhibition of parasite growth incubated for 48 hrs by YOYO-1 staining based flow cytometry; format: functional, organism-based; conditions: W2, 48 h
Plasmodium falciparum [3] = test: Antimalarial activity against chloroquine-sensitive Plasmodium falciparum 3D7 cultured in human erythrocytes incubated for 48 hrs by [3H]-hypoxanthine incorporation assay; format: functional, organism-based
Procedure, shortened: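 3D7 parasites in human erythrocytes, RPMI-1640 with 0.5% Albumax II, […], 37 °C, 5% O2/5% CO2. Asynchronous cultures (0.5% parasitemia, 2% hematocrit) given 3-fold serial dilutions for 24 h. [3H]hypoxanthine then added for a further 24 h, and incorporation counted by scintillation. Normalised to drug-free infected cells. IC50 from at least three independent experiments.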

Jurkat = test: Cytotoxicity against human Jurkat cells incubated for 72 hrs by MTT assay; format: cell-based
Plasmodium berghei [4] = test: Antiplasmodial activity against Plasmodium berghei infected in Swiss Webster mouse assessed as mouse survival at 30 mg/kg, po dosed once daily for 4 consecutive days beginning 1 hr after initial infection and measured on day 12 post infection by Giemsa staining method; format: functional
Procedure, shortened: (§1)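 Female Swiss Webster mice (about 20 g) were infected ip with 6 × 10^6 P. berghei-infected erythrocytes from a donor mouse. They were dosed by oral gavage once daily for 4 days, starting 1 h post-infection, in PEG 300/propylene glycol/water (55/25/20 by weight). Parasitemia was read daily on Giemsa smears from day 4, and mice were euthanized above 50% parasitemia. Percent survival was tracked to 21 days.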

Plasmodium berghei [5] = test: Antiplasmodial activity against Plasmodium berghei infected in Swiss Webster mouse assessed as mouse survival at 30 mg/kg, po dosed once daily for 4 consecutive days beginning 1 hr after initial infection and measured on day 13 post infection by Giemsa staining method; format: functional; procedure, shortened: as §1
Plasmodium berghei [6] = test: Antiplasmodial activity against Plasmodium berghei infected in Swiss Webster mouse assessed as mouse survival at 30 mg/kg, po dosed once daily for 4 consecutive days beginning 1 hr after initial infection and measured on day 14 post infection by Giemsa staining method; format: functional; procedure, shortened: as §1
Plasmodium berghei [7] = test: Antiplasmodial activity against Plasmodium berghei infected in Swiss Webster mouse assessed as mouse survival at 30 mg/kg, po dosed once daily for 4 consecutive days beginning 1 hr after initial infection and measured on day 15 post infection by Giemsa staining method; format: functional; procedure, shortened: as §1
Plasmodium berghei [8] = test: Antiplasmodial activity against Plasmodium berghei infected in Swiss Webster mouse assessed as mouse survival at 30 mg/kg, po dosed once daily for 4 consecutive days beginning 1 hr after initial infection and measured on day 16 to 19 post infection by Giemsa staining method; format: functional; procedure, shortened: as §1
Plasmodium berghei [9] = test: Antiplasmodial activity against Plasmodium berghei infected in Swiss Webster mouse assessed as mouse survival at 30 mg/kg, po dosed once daily for 4 consecutive days beginning 1 hr after initial infection and measured on day 20 post infection by Giemsa staining method; format: functional; procedure, shortened: as §1
Plasmodium berghei [10] = test: Antiplasmodial activity against Plasmodium berghei infected in Swiss Webster mouse assessed as mouse survival at 30 mg/kg, po dosed once daily for 4 consecutive days beginning 1 hr after initial infection and measured on day 18 post infection by Giemsa staining method; format: functional; procedure, shortened: as §1
Plasmodium berghei [11] = test: Antiplasmodial activity against Plasmodium berghei infected in Swiss Webster mouse assessed as mouse survival at 30 mg/kg, po dosed once daily for 4 consecutive days beginning 1 hr after initial infection and measured on day 4 post infection by Giemsa staining method; format: functional; procedure, shortened: as §1
Plasmodium berghei [12] = test: Antiplasmodial activity against Plasmodium berghei infected in Swiss Webster mouse assessed as mouse survival at 30 mg/kg, po dosed once daily for 4 consecutive days beginning 1 hr after initial infection and measured on day 5 post infection by Giemsa staining method; format: functional; procedure, shortened: as §1
Plasmodium berghei [13] = test: Antiplasmodial activity against Plasmodium berghei infected in Swiss Webster mouse assessed as mouse survival at 30 mg/kg, po dosed once daily for 4 consecutive days beginning 1 hr after initial infection and measured on day 6 post infection by Giemsa staining method; format: functional; procedure, shortened: as §1
Plasmodium berghei [14] = test: Antiplasmodial activity against Plasmodium berghei infected in Swiss Webster mouse assessed as mouse survival at 30 mg/kg, po dosed once daily for 4 consecutive days beginning 1 hr after initial infection and measured on day 7 post infection by Giemsa staining method; format: functional; procedure, shortened: as §1
Plasmodium berghei [15] = test: Antiplasmodial activity against Plasmodium berghei infected in Swiss Webster mouse assessed as mouse survival at 30 mg/kg, po dosed once daily for 4 consecutive days beginning 1 hr after initial infection and measured on day 8 post infection by Giemsa staining method; format: functional; procedure, shortened: as §1
Plasmodium berghei [16] = test: Antiplasmodial activity against Plasmodium berghei infected in Swiss Webster mouse assessed as mouse survival at 30 mg/kg, po dosed once daily for 4 consecutive days beginning 1 hr after initial infection and measured on day 9 post infection by Giemsa staining method; format: functional; procedure, shortened: as §1
Plasmodium berghei [17] = test: Antiplasmodial activity against Plasmodium berghei infected in Swiss Webster mouse assessed as mouse survival at 30 mg/kg, po dosed once daily for 4 consecutive days beginning 1 hr after initial infection and measured on day 10 post infection by Giemsa staining method; format: functional
Procedure, shortened: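 Female Swiss Webster mice (about 20 g) infected ip with 6 × 10^6 P. berghei-infected erythrocytes. Oral gavage once daily for 4 days, starting 1 h after infection. Vehicle PEG300/propylene glycol/water (55/25/20 by weight). Giemsa-smear parasitemia counted daily from day 4. Mice euthanised above 50% parasitemia. Survival followed to day 21, 5 mice per dose, chloroquine 30 mg/kg as reference.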

Plasmodium berghei [18] = test: Antiplasmodial activity against Plasmodium berghei infected in Swiss Webster mouse assessed as mouse survival at 30 mg/kg, po dosed once daily for 4 consecutive days beginning 1 hr after initial infection and measured on day 11 post infection by Giemsa staining method; format: functional; procedure, shortened: as §1

CCOC(=O)c1ccc(Oc2ccc3c(c2)B(O)OC3)cc1
inhibition at 5 µM (Plasmodium falciparum [1]): 0%

CCOC(=O)c1ccc(Oc2ccc3c(c2)B(O)OC3)nc1
inhibition at 5 µM (Plasmodium falciparum [1]): 0%

COC(=O)c1ccc(Oc2ccc3c(c2)B(O)OC3)cn1
IC50 (Plasmodium falciparum [2]): 23 nM | IC50 (Plasmodium falciparum [3]): 120 nM | IC50 (Jurkat): > 100000 nM

COC(=O)c1cnc(Oc2ccc3c(c2)B(O)OC3)nc1
inhibition at 5 µM (Plasmodium falciparum [1]): 80%

COC(=O)c1ccc(Oc2ccc3c(c2)B(O)OC3)nn1
IC50 (Plasmodium falciparum [2]): 82 nM | IC50 (Plasmodium falciparum [3]): 100 nM

OB1OCc2ccc(Oc3cnccn3)cc21
IC50 (Plasmodium falciparum [2]): 9380 nM | IC50 (Plasmodium falciparum [3]): > 5000 nM

N#Cc1cnc(Oc2ccc3c(c2)B(O)OC3)cn1
IC50 (Plasmodium falciparum [2]): 470 nM | IC50 (Plasmodium falciparum [3]): 3250 nM

OCc1cnc(Oc2ccc3c(c2)B(O)OC3)cn1
IC50 (Plasmodium falciparum [2]): 440 nM | IC50 (Plasmodium falciparum [3]): 2240 nM

NCc1cnc(Oc2ccc3c(c2)B(O)OC3)cn1
IC50 (Plasmodium falciparum [2]): 110 nM | IC50 (Plasmodium falciparum [3]): 470 nM

CN(C)Cc1cnc(Oc2ccc3c(c2)B(O)OC3)cn1
IC50 (Plasmodium falciparum [2]): > 10000 nM | IC50 (Plasmodium falciparum [3]): > 5000 nM

CNC(=O)c1cnc(Oc2ccc3c(c2)B(O)OC3)cn1
IC50 (Plasmodium falciparum [2]): 240 nM | IC50 (Plasmodium falciparum [3]): 320 nM

CCNC(=O)c1cnc(Oc2ccc3c(c2)B(O)OC3)cn1
IC50 (Plasmodium falciparum [2]): 120 nM | IC50 (Plasmodium falciparum [3]): 870 nM | IC50 (Jurkat): 79900 nM

CN(C)C(=O)c1cnc(Oc2ccc3c(c2)B(O)OC3)cn1
IC50 (Plasmodium falciparum [2]): 150 nM | IC50 (Plasmodium falciparum [3]): 960 nM | IC50 (Jurkat): > 100000 nM

O=C(NCCO)c1cnc(Oc2ccc3c(c2)B(O)OC3)cn1
IC50 (Plasmodium falciparum [2]): > 10000 nM | IC50 (Plasmodium falciparum [3]): 5900 nM

CN(C)CCNC(=O)c1cnc(Oc2ccc3c(c2)B(O)OC3)cn1
IC50 (Plasmodium falciparum [2]): 6660 nM | IC50 (Plasmodium falciparum [3]): > 5000 nM

CC(C)S(=O)(=O)NC(=O)c1cnc(Oc2ccc3c(c2)B(O)OC3)cn1
IC50 (Plasmodium falciparum [2]): 190 nM | IC50 (Plasmodium falciparum [3]): 130 nM

O/N=C/c1cnc(Oc2ccc3c(c2)B(O)OC3)cn1
IC50 (Plasmodium falciparum [2]): 1770 nM | IC50 (Plasmodium falciparum [3]): 3000 nM

N/C(=N\O)c1cnc(Oc2ccc3c(c2)B(O)OC3)cn1
IC50 (Plasmodium falciparum [2]): > 10000 nM | IC50 (Plasmodium falciparum [3]): > 5000 nM

CC1(C)COC(c2cnc(Oc3ccc4c(c3)B(O)OC4)cn2)=N1
IC50 (Plasmodium falciparum [2]): 800 nM | IC50 (Plasmodium falciparum [3]): 1460 nM

Cc1nnc(-c2cnc(Oc3ccc4c(c3)B(O)OC4)cn2)o1
IC50 (Plasmodium falciparum [2]): > 10000 nM | IC50 (Plasmodium falciparum [3]): > 5000 nM

OB1OCc2ccc(Oc3cnc(-c4nnn[nH]4)cn3)cc21
IC50 (Plasmodium falciparum [2]): > 10000 nM | IC50 (Plasmodium falciparum [3]): > 5000 nM

CCOC(=O)c1cnc(Oc2ccc3c(c2)B(O)OC3)cn1
IC50 (Plasmodium falciparum [2]): 0.5 nM | IC50 (Plasmodium falciparum [3]): 4.4 nM | IC50 (Jurkat): 16800 nM

CC(C)OC(=O)c1cnc(Oc2ccc3c(c2)B(O)OC3)cn1
IC50 (Plasmodium falciparum [2]): 1.2 nM | IC50 (Plasmodium falciparum [3]): 1.4 nM | IC50 (Jurkat): > 100000 nM

CC(C)COC(=O)c1cnc(Oc2ccc3c(c2)B(O)OC3)cn1
IC50 (Plasmodium falciparum [2]): 0.5 nM | IC50 (Plasmodium falciparum [3]): 2.5 nM | IC50 (Jurkat): 17600 nM

CCCCOC(=O)c1cnc(Oc2ccc3c(c2)B(O)OC3)cn1
IC50 (Plasmodium falciparum [2]): 0.2 nM | IC50 (Plasmodium falciparum [3]): 0.7 nM | IC50 (Jurkat): > 100000 nM

CC(C)(C)OC(=O)c1cnc(Oc2ccc3c(c2)B(O)OC3)cn1
IC50 (Plasmodium falciparum [2]): 19 nM | IC50 (Plasmodium falciparum [3]): 22 nM | IC50 (Jurkat): > 100000 nM

CC(C)CCOC(=O)c1cnc(Oc2ccc3c(c2)B(O)OC3)cn1
IC50 (Plasmodium falciparum [2]): 0.4 nM | IC50 (Plasmodium falciparum [3]): 2 nM

O=C(OC1CCCCC1)c1cnc(Oc2ccc3c(c2)B(O)OC3)cn1
IC50 (Plasmodium falciparum [2]): 0.7 nM | IC50 (Plasmodium falciparum [3]): 2.9 nM | IC50 (Jurkat): 52400 nM

CC(C)(C)COC(=O)c1cnc(Oc2ccc3c(c2)B(O)OC3)cn1
IC50 (Plasmodium falciparum [2]): 6.6 nM | IC50 (Plasmodium falciparum [3]): 8.9 nM

CC(C)(N)COC(=O)c1cnc(Oc2ccc3c(c2)B(O)OC3)cn1
IC50 (Plasmodium falciparum [2]): 190 nM | IC50 (Plasmodium falciparum [3]): 250 nM

C[C@@H]1CC[C@H]2[C@@H](C)C(=O)O[C@@H]3O[C@@]4(C)CC[C@@H]1[C@]32OO4 [ARTEMISININ]
IC50 (Plasmodium falciparum [2]): 6 nM

O=C1C(O)=C([C@H]2CC[C@H](c3ccc(Cl)cc3)CC2)C(=O)c2ccccc21 [ATOVAQUONE]
IC50 (Plasmodium falciparum [3]): 1 nM

CCN(CC)CCCC(C)Nc1ccnc2cc(Cl)ccc12 (stereo not drawn) [CHLOROQUINE]
survival at 30 mg/kg (Plasmodium berghei [4]): 100% | survival at 30 mg/kg (Plasmodium berghei [5]): 100% | survival at 30 mg/kg (Plasmodium berghei [6]): 100% | survival at 30 mg/kg (Plasmodium berghei [7]): 100% | survival at 30 mg/kg (Plasmodium berghei [8]): 100% | survival at 30 mg/kg (Plasmodium berghei [9]): 20% | survival at 30 mg/kg (Plasmodium berghei [10]): 100% | survival at 30 mg/kg (Plasmodium berghei [11]): 100% | survival at 30 mg/kg (Plasmodium berghei [12]): 100% | survival at 30 mg/kg (Plasmodium berghei [13]): 100% | survival at 30 mg/kg (Plasmodium berghei [14]): 100% | survival at 30 mg/kg (Plasmodium berghei [15]): 100% | survival at 30 mg/kg (Plasmodium berghei [16]): 100% | survival at 30 mg/kg (Plasmodium berghei [17]): 100% | survival at 30 mg/kg (Plasmodium berghei [18]): 100%
